# According to ChEMBL document CHEMBL1124400, “Synthesis and evaluation of antileukemic activity of 5-thienyl- or 5-(2-furyl)-2,3-dihydro-6,7-bis(hydroxymethyl)-1H-pyrrolizine bis(alkylcarbamates) and derivatives” (J Med Chem, 1989):
# Where “and” joins values, the source holds several entries; their conditions need not be identical. Equal values may be shown once.
# How the values were obtained:
# [1] = Ratio, I x 100/ref I at a dose of 25 mg/kg in L1210 leukemic mice; type: functional
# How it was run: (§1)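 Male B6D2F1 mice, 3 months old, received 10^5 L1210 cells ip on day 0. Dosing was ip on days 1, 5 and 9 in 20% aqueous Tween 80, 0.1–0.2 mL per 20 g, with 8 mice per group. There were 12 vehicle controls and 8 mice given mitomycin 2 mg/kg ip in water. Daily mortality was recorded, with autopsies. Ratio = treated-group MST ×100/reference-group MST; Wilcoxon, p<0.05.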
# [2] = Ratio, I x 100/ref I at a dose of 20 mg/kg in L1210 leukemic mice; type: functional; how it was run: as §1
# Mus musculus [3] = test: MST of mitomycin 2 mg/kg treated group x 100/MST of untreated control group at a dose of 20 mg/kg in L1210 leukemic mice; type: functional
# How it was run: (§2)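 Reference group of 8 B6D2F1 mice bearing ip-grafted 10⁵ L1210 cells (day 0), given mitomycin 2 mg/kg in distilled water ip on days 1, 5 and 9. Controls were 12 mice given vehicle only. Mortality was followed daily with autopsy. Ref I = mitomycin-group MST × 100/control MST, run alongside each test experiment.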
# [4] = Lethal dose in L1210 leukemic mice, by administering compound intraperitoneally; type: toxicity, organism-based; conditions: mouse, in vivo, ip
# How it was run: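 Male B6D2F1 mice (3 months old) received 10⁵ L1210 leukemia cells ip on day 0. One day later they were given compound ip. Mortality was recorded daily for 9 days and the acute LD50 expressed in mg/kg.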
# Mus musculus [5] = test: Median survival time of treated group / untreated group, when 20 mg/kg compound is administered intraperitoneally in L1210 leukemic mice; type: functional; conditions: route intraperitoneal
# How it was run: (§3)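 Male 3-month-old B6D2F1 mice, 10⁵ L1210 cells ip on day 0. Compound was given ip on days 1, 5 and 9 in aqueous 20% Tween 80 (0.1–0.2 mL per 20 g), 8 mice per group. Twelve vehicle controls. Daily mortality with autopsy to assign leukemic versus toxic death. I = treated MST × 100/control MST. Wilcoxon test, p < 0.05; active if I > 125 and p < 0.05.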
# Mus musculus [6] = test: Median survival time of treated group / untreated group, when 25 mg/kg compound is administered intraperitoneally in L1210 leukemic mice; type: functional; conditions: route intraperitoneal; how it was run: as §3
# Mus musculus [7] = test: MST of mitomycin 2 mg/kg treated group x 100/MST of untreated control group at a dose of 25 mg/kg in L1210 leukemic mice; type: functional; how it was run: as §2
# [8] = Ratio of acute lethal dose to the efficient dose 40 mg/kg; type: functional
# How it was run: (§4)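 Ratio of acute LD50 to efficient dose. LD50 came from single ip dosing one day after ip grafting of 10⁵ L1210 cells in B6D2F1 mice, with 9-day mortality. The efficient dose came from ip treatment on days 1, 5 and 9 in the median-survival test.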
# Mus musculus [9] = test: Median survival time of treated group / untreated group, when 35 mg/kg compound is administered intraperitoneally in L1210 leukemic mice; type: functional; conditions: route intraperitoneal; how it was run: as §3
# Mus musculus [10] = test: MST of mitomycin 2 mg/kg treated group x 100/MST of untreated control group at a dose of 40 mg/kg in L1210 leukemic mice; type: functional; how it was run: as §2
# [11] = Ratio, I x 100/ref I at a dose of 40 mg/kg in L1210 leukemic mice; type: functional; how it was run: as §1
# [12] = Ratio of acute lethal dose to the efficient dose 65 mg/kg; type: functional; how it was run: as §4
# [13] = Ratio, I x 100/ref I at a dose of 35 mg/kg in L1210 leukemic mice; type: functional; how it was run: as §1
# Mus musculus [14] = test: Median survival time of treated group / untreated group, when 40 mg/kg compound is administered intraperitoneally in L1210 leukemic mice; type: functional; conditions: route intraperitoneal; how it was run: as §3
# Mus musculus [15] = test: Median survival time of treated group / untreated group, when 65 mg/kg compound is administered intraperitoneally in L1210 leukemic mic; type: functional; conditions: route intraperitoneal; how it was run: as §3
# Mus musculus [16] = test: MST of mitomycin 2 mg/kg treated group x 100/MST of untreated control group at a dose of 65 mg/kg in L1210 leukemic mice; type: functional; how it was run: as §2
# [17] = Ratio, I x 100/ref I at a dose of 65 mg/kg in L1210 leukemic mice; type: functional; how it was run: as §1
# Mus musculus [18] = test: MST of mitomycin 2 mg/kg treated group x 100/MST of untreated control group at a dose of 35 mg/kg in L1210 leukemic mice; type: functional; how it was run: as §2
# [19] = Ratio of acute lethal dose to the efficient dose 35 mg/kg; type: functional; how it was run: as §4
# [20] = Ratio of acute lethal dose to the efficient dose 30 mg/kg; type: functional; how it was run: as §4
# [21] = Ratio, I x 100/ref I at a dose of 30 mg/kg in L1210 leukemic mice; type: functional; how it was run: as §1
# Mus musculus [22] = test: MST of mitomycin 2 mg/kg treated group x 100/MST of untreated control group at a dose of 50 mg/kg in L1210 leukemic mice; type: functional; how it was run: as §2
# [23] = Ratio, I x 100/ref I at a dose of 15 mg/kg in L1210 leukemic mice; type: functional; how it was run: as §1
# Mus musculus [24] = test: Median survival time of treated group / untreated group, when 50 mg/kg compound administered intraperitoneally in L1210 leukemic mice; type: functional; conditions: route intraperitoneal; how it was run: as §3
# Mus musculus [25] = test: MST of mitomycin 2 mg/kg treated group x 100/MST of untreated control group at a dose of 15 mg/kg in L1210 leukemic mice; type: functional; how it was run: as §2
# Mus musculus [26] = test: MST of mitomycin 2 mg/kg treated group x 100/MST of untreated control group at a dose of 30 mg/kg in L1210 leukemic mice; type: functional; how it was run: as §2
# Mus musculus [27] = test: Median survival time of treated group / untreated group, when 30 mg/kg compound is administered intraperitoneally in L1210 leukemic mice; type: functional; conditions: route intraperitoneal; how it was run: as §3
# Mus musculus [28] = test: Median survival time of treated group / untreated group, when 15 mg/kg compound is administered intraperitoneally in L1210 leukemic mice; type: functional; conditions: route intraperitoneal; how it was run: as §3
# [29] = Ratio, I x 100/ref I at a dose of 100 mg/kg in L1210 leukemic mice; type: functional; how it was run: as §1
# Mus musculus [30] = test: MST of mitomycin 2 mg/kg treated group x 100/MST of untreated control group at a dose of 100 mg/kg in L1210 leukemic mice; type: functional; how it was run: as §2
# [31] = Ratio, I x 100/ref I at a dose of 50 mg/kg in L1210 leukemic mice; type: functional; how it was run: as §1
compound,measurement,setting,value
CC(C)NC(=O)OCc1c(COC(=O)NC(C)C)c(-c2ccsc2)n2c1CCC2,Ratio,[1],72
same,Ratio,[2],72
same,Ref I oncostatic index,Mus musculus [3],139
same,LD50,[4],65 mg/kg
same,Oncostatic index,Mus musculus [5],100
same,Oncostatic index,Mus musculus [6],117
same,Ref I oncostatic index,Mus musculus [7],162
CNC(=O)OCc1c(COC(=O)NC)c(-c2cccs2)n2c1CCC2,Ratio,[8],3
same,Oncostatic index,Mus musculus [9],167
same,Ref I oncostatic index,Mus musculus [10],138
same,Ratio,[11],100
same,Ratio,[12],1.8
same,Ratio,[13],100
same,Oncostatic index,Mus musculus [14],138
same,Oncostatic index,Mus musculus [15],125
same,LD50,[4],120 mg/kg
same,Ref I oncostatic index,Mus musculus [16],125
same,Ratio,[17],100
same,Ref I oncostatic index,Mus musculus [18],167
same,Ratio,[19],3.4
same,Ratio,[20],1.7
CC(=O)OCc1c(COC(C)=O)c(-c2cccs2)n2c1CCC2,Ratio,[21],86
same,Ref I oncostatic index,Mus musculus [22],136
same,Ratio,[23],83
same,Oncostatic index,Mus musculus [24],117
same,LD50,[4],80 mg/kg
same,Ref I oncostatic index,Mus musculus [25],121
same,Ref I oncostatic index,Mus musculus [26],140
same,Oncostatic index,Mus musculus [27],114 and 100
same,Oncostatic index,Mus musculus [28],100
same,Ratio,[29],80
same,Ref I oncostatic index,Mus musculus [30],125
same,Ratio,[31],92
